In ChEMBL document CHEMBL1138784, “Rational design, synthesis, and biological evaluation of bis(pyrimido[5,6,1-de]acridines) and bis(pyrazolo[3,4,5-kl]acridine-5-carboxamides) as new anticancer agents” (J Med Chem, 2004):
Blank lines part the entries; values can stand above or below the compound they belong to.

Columns and labels:
[1] = Cytotoxicity against human H460M cancer cell line was determined after 144 hr; assay type: functional, cell-based; settings: Cancer cell lines
Summary of the method: (§1)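 MTT colorimetric assay. Cells seeded by growth characteristics and preincubated 24 h, then exposed to drug for 1 h or 144 h at 37 °C, 5% CO2. H460M, MKN45 and PC-3 were grown in RPMI 1640 with 10% FCS. HCT116 was grown in D-MEM with 10% FBS and 2 mM glutamine.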

MKN-45 = assay: Cytotoxicity against human MKN45 cancer cell line was determined after 144 hr; assay type: functional, cell-based; settings: MKN-45, 144 h; summary of the method: as §1
LoVo [2] = assay: Ratio of IC50 against sensitive LoVo cell line and that of doxorubicin resistance LoVo cell line was determined after 1 hr exposure; assay type: functional, Homo sapiens
LoVo [3] = assay: Cytotoxicity against doxorubicin resistant LoVo cell line was determined against 144 hrs; assay type: functional, cell-based; settings: Homo sapiens
Summary of the method: (§2)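 MTT assay on doxorubicin-sensitive LoVo and resistant LoVo/Dx cells, 24 h preincubation, then 1 h or 144 h drug exposure at 37 °C, 5% CO2. IC50 in nM. Resistance index is IC50 on LoVo/Dx divided by IC50 on LoVo.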

Nucleic Acid = assay: Binding site preference is determined as the ratio of Poly (dA-dT)2 to Poly (dG-dC)2; assay type: nucleic-acid assay
Summary of the method: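 Ethidium displacement fluorometry at pH 7.0 (10 mM Na2HPO4, 10 mM NaH2PO4, 1 mM EDTA) with 1.26 μM ethidium bromide and 1 μM [poly(dA-dT)]2 or [poly(dG-dC)]2, 20 °C. Ex 546 nm, em 595 nm, drug added serially from a DMSO stock. Preference taken from the [AT]/[GC] ratio of C50 values, counted significant only below 0.7 or above 1.3.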

SNB-19 [4] = assay: Percent growth of CNS SNB-19 cell line was determined at 10e-5 M concentration after 48 hr of exposing; assay type: functional, Homo sapiens
Summary of the method: (§3)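 NCI sulforhodamine B screen. Cells seeded by growth rate, 24 h drug-free, then 48 h exposure to 10^-8, 10^-6 or 10^-5 M. Protein-stain optical density expressed as percent growth relative to untreated control (100%); negative values indicate cell kill.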

HCT-116 = assay: Cytotoxicity against human HCT116 cancer cell line was determined after 144 hr; assay type: functional, cell-based; settings: HCT-116, 144 h; summary of the method: as §1
DU-145 [5] = assay: Percent growth of prostate DU-145 cell line was determined at 10e-6 M concentration after 48 hr of exposing; assay type: functional, Homo sapiens
DU-145 [6] = assay: Percent growth of prostate DU-145 cell line was determined at 10e-8 M concentration after 48 h of exposing; assay type: functional, Homo sapiens
[7] = Percent growth of melanoma LOX IMV1 cell line was determined at 10e-5 M concentration after 48 hr of exposing; assay type: functional, Homo sapiens; summary of the method: as §3
[8] = Percent growth of melanoma LOX IMV1 cell line was determined at 10e-6 M concentration after 48 hr of exposing; assay type: functional, Homo sapiens; summary of the method: as §3
[9] = Percent growth of melanoma LOX IMV1 cell line was determined at 10e-8 M concentration after 48 hr of exposing; assay type: functional, Homo sapiens; summary of the method: as §3
PC-3 = assay: Cytotoxicity against human PC3 cancer cell line was determined after 144 hr; assay type: functional, cell-based; settings: PC-3, 144 h; summary of the method: as §1
[10] = Cytotoxicity against doxorubicin resistant LoVo cell line was determined against 1 hour; assay type: cell-based; settings: Homo sapiens; summary of the method: as §2
LoVo [11] = assay: Cytotoxicity against human LoVo cancer cell line was determined after 144 hr; assay type: functional, cell-based; summary of the method: as §2
SNB-19 [12] = assay: Percent growth of CNS SNB-19 cell line was determined at 10e-6 M concentration after 48 hr of exposing; assay type: functional, Homo sapiens; summary of the method: as §3
SNB-19 [13] = assay: Percent growth of CNS SNB-19 cell line was determined at 10e-8 M concentration after 48 hr of exposing; assay type: functional, Homo sapiens; summary of the method: as §3
786-0 [14] = assay: Percent growth of renal 786-O cell line was determined at 10e-5 M concentration after 48 hr of exposing; assay type: functional, Homo sapiens; summary of the method: as §3
786-0 [15] = assay: Percent growth of renal 786-O cell line was determined at 10e-6 M concentration after 48 h of exposing; assay type: functional, Homo sapiens; summary of the method: as §3
786-0 [16] = assay: Percent growth of renal 786-O cell line was determined at 10e-8 M concentration after 48 h of exposing; assay type: functional, Homo sapiens; summary of the method: as §3
MCF7 [17] = assay: Percent growth of breast MCF-7 cell line was determined at 10e-6 M concentration after 48 h of exposing; assay type: functional, Homo sapiens
MCF7 [18] = assay: Percent growth of breast MCF-7 cell line was determined at 10e-8 M concentration after 48 hr of exposing; assay type: functional, Homo sapiens
SW-620 [19] = assay: Percent growth of colon SW-620 cell line was determined at 10e-5 M concentration after 48 hr of exposing; assay type: functional, Homo sapiens; summary of the method: as §3
SW-620 [20] = assay: Percent growth of colon SW-620 cell line was determined at 10e-6 M concentration after 48 hr of exposing; assay type: functional, Homo sapiens; summary of the method: as §3
SW-620 [21] = assay: Percent growth of colon SW-620 cell line was determined at 10e-8 M concentration after 48 hr of exposing; assay type: functional, Homo sapiens; summary of the method: as §3
NCI-H460 [22] = assay: Percent growth of lung NCI-H460 cell line was determined at 10e-5 M concentration after 48 hr of exposing; assay type: functional, Homo sapiens; summary of the method: as §3
NCI-H460 [23] = assay: Percent growth of lung NCI-H460 cell line was determined at 10e-6 M concentration after 48 hr of exposing; assay type: functional, Homo sapiens; summary of the method: as §3
NCI-H460 [24] = assay: Percent growth of lung NCI-H460 cell line was determined at 10e-8 M concentration after 48 hr of exposing; assay type: functional, Homo sapiens; summary of the method: as §3
MOLT-4 [25] = assay: Percent growth of leukemia MOLT-4 cell line was determined at 10e-5 M concentration after 48 hr of exposing; assay type: functional, Homo sapiens; summary of the method: as §3
MOLT-4 [26] = assay: Percent growth of leukemia MOLT-4 cell line was determined at 10e-6 M concentration after 48 h of exposing; assay type: functional, Homo sapiens; summary of the method: as §3
MOLT-4 [27] = assay: Percent growth of leukemia MOLT-4 cell line was determined at 10e-8 M concentration after 48 hr of exposing; assay type: functional, Homo sapiens; summary of the method: as §3
OVCAR-4 [28] = assay: Percent growth of ovarian OVCAR-4 cell line was determined at 10e-5 M concentration after 48 hr of exposing; assay type: functional, Homo sapiens; summary of the method: as §3
OVCAR-4 [29] = assay: Percent growth of ovarian OVCAR-4 cell line was determined at 10e-6 M concentration after 48 hr of exposing; assay type: functional, Homo sapiens; summary of the method: as §3
OVCAR-4 [30] = assay: Percent growth of ovarian OVCAR-4 cell line was determined at 10e-8 M concentration after 48 hr of exposing; assay type: functional, Homo sapiens; summary of the method: as §3
DU-145 [31] = assay: Percent growth of prostate DU-145 cell line was determined at 10e-5 M concentration after 48 hr of exposing; assay type: functional, Homo sapiens
[32] = Cytotoxicity against human LoVo cancer cell line was determined after 1 hr; assay type: cell-based; summary of the method: as §2
[33] = Cytotoxicity against human H460M cancer cell line was determined after 1 hr; assay type: cell-based; settings: Cancer cell lines; summary of the method: as §1
[34] = Cytotoxicity against human MKN45 cancer cell line was determined after 1 hr; assay type: cell-based; settings: Cancer cell lines; summary of the method: as §1
[35] = Cytotoxicity against human HCT116 cancer cell line was determined after 1 hr; assay type: cell-based; settings: HCT-116, 1 h; summary of the method: as §1
HT-29 = assay: Cytotoxicity is determined as the concentration required to inhibit the growth of human colon adenocarcinoma (HT-29) cell line; assay type: functional, cell-based
MCF7 [36] = assay: Percent growth of breast MCF-7 cell line was determined at 10e-5 M concentration after 48 hr of exposing; assay type: functional, Homo sapiens
[37] = Cytotoxicity against human PC3 cancer cell line was determined after 1 hr; assay type: cell-based; settings: Cancer cell lines; summary of the method: as §1

Binding site preference (Nucleic Acid): 2.1
Compound: COc1ccc2c(c1)c(=O)c1c(NCCCN(C)CCCNc3ccc4c(=O)n(CCN(C)C)c(=O)n5c6ccc(OC)cc6c(=O)c3c45)ccc3c(=O)n(CCN(C)C)c(=O)n2c31
IC50 [1]: < 1 pM | IC50 (MKN-45): 2.8 pM | Resistance index (LoVo [2]): 4.2 | IC50 (LoVo [3]): 7600 pM | Growth (SNB-19 [4]): -48% | IC50 (HCT-116): 660 pM | Growth (DU-145 [5]): 3% | Growth (DU-145 [6]): 40% | Growth [7]: -91% | Growth [8]: -34% | Growth [9]: 26% | IC50 (PC-3): 1200 pM | IC50 [10]: 76000 pM | IC50 (LoVo [11]): 950 pM | Growth (SNB-19 [12]): 14% | Growth (SNB-19 [13]): 38% | Growth (786-0 [14]): -79% | Growth (786-0 [15]): 10% | Growth (786-0 [16]): 37% | Growth (MCF7 [17]): -3% | Growth (MCF7 [18]): 39% | Growth (SW-620 [19]): -49% | Growth (SW-620 [20]): -2% | Growth (SW-620 [21]): 30% | Growth (NCI-H460 [22]): -87% | Growth (NCI-H460 [23]): -20% | Growth (NCI-H460 [24]): 14% | Growth (MOLT-4 [25]): -62% | Growth (MOLT-4 [26]): -33% | Growth (MOLT-4 [27]): 6% | Growth (OVCAR-4 [28]): -72% | Growth (OVCAR-4 [29]): -37% | Growth (OVCAR-4 [30]): 0% | Growth (DU-145 [31]): -66% | IC50 [32]: 18000 pM | IC50 [33]: 60 pM | IC50 [34]: 50 pM | IC50 [35]: 850 pM | IC50 (HT-29): < 100 pM | Growth (MCF7 [36]): -63% | IC50 [37]: 4700 pM

Binding site preference (Nucleic Acid): 1.7
Compound: CN(C)CCn1c(=O)c2ccc(NCCCN(C)CCCNc3ccc4c(=O)n(CCN(C)C)c(=O)n5c6ccc(O)cc6c(=O)c3c45)c3c(=O)c4cc(O)ccc4n(c1=O)c23
IC50 [1]: < 1 pM | IC50 (MKN-45): < 1 pM | Resistance index (LoVo [2]): 8.3 | IC50 (LoVo [3]): 59000 pM | Growth (SNB-19 [4]): -17% | IC50 (HCT-116): < 1 pM | Growth (DU-145 [5]): -6% | Growth (DU-145 [6]): 32% | Growth [7]: -77% | Growth [8]: -50% | Growth [9]: 20% | IC50 (PC-3): 10 pM | IC50 [10]: 810000 pM | IC50 (LoVo [11]): 3900 pM | Growth (SNB-19 [12]): -4% | Growth (SNB-19 [13]): 34% | Growth (786-0 [14]): -52% | Growth (786-0 [15]): 1% | Growth (786-0 [16]): 36% | Growth (MCF7 [17]): -1% | Growth (MCF7 [18]): 16% | Growth (SW-620 [19]): -8% | Growth (SW-620 [20]): 10% | Growth (SW-620 [21]): 36% | Growth (NCI-H460 [22]): -60% | Growth (NCI-H460 [23]): -23% | Growth (NCI-H460 [24]): 11% | Growth (MOLT-4 [25]): -60% | Growth (MOLT-4 [26]): -37% | Growth (MOLT-4 [27]): -4% | Growth (OVCAR-4 [28]): -36% | Growth (OVCAR-4 [29]): -37% | Growth (OVCAR-4 [30]): 42% | Growth (DU-145 [31]): -42% | IC50 [32]: 98000 pM | IC50 [33]: < 1 pM | IC50 [34]: < 1 pM | IC50 [35]: 60 pM | IC50 (HT-29): < 100 pM | Growth (MCF7 [36]): -32% | IC50 [37]: 2000 pM
